Most compounds without a hit are left out; they make up all but 2.3% or so of the library.
KLF5 inh = KLF5 expression inhibitors, primary screen, DLD-1 cells, luminescence. DLD-1 KLF5 promoter-luciferase reporter. inhibition, % at 5 µM. 290,000 compounds, 0.23% hits. AID 1700, 2009;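 active = inhibition above a per-plate limit of that plate's mean compound inhibition plus 3 SD, cut at about 60% in these data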;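 note: higher means less KLF5 promoter-driven luciferase light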
Beta apoptosis = inhibitors of cytokine-induced beta cell apoptosis, primary screen, luminescence. INS-1E cytokine-induced death, ATP luminescence, 48 h; percent of positive-control rescue, neutral wells zero. 300,000 compounds, 0.8% hits. protection from apoptosis, % (test concentration not listed). AID 435005, 2010;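 active = Every replicate reaches about 75%, or at least half do and their mean reaches it too, limit read from the data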;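 note: higher means more ATP so stronger rescue from cytokine killing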
A1 inh = caspase 3/7 activation in MEF A1-2A-BIM cells, primary screen, A1 inhibitor project, cell-based, luminescence, HTS | AID 2462, 2010 | Caspase-Glo 3/7 luminescence, 3 h; percent of clofoctol response, vehicle zero | 330,000 compounds, 0.066% hits | caspase activation, % (no concentration beside the values);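 active = over half of replicate activation scores above 10%, or exactly half above 10 with the replicate mean above 10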
HIF act = HIF pathway transcriptional activators, primary screen, cell-based, U2OS HRE-luciferase, luminescence. U2OS HRE-luciferase reporter; normalized: DMSO 0%, desferrioxamine 100%. activation, % at 7.5 µM (by protocol). 300,000 compounds, 0.32% hits. AID 1910, 2009;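 active = mean activation of at least 10% of the iron chelator positive control signal, with at least half of replicates also reaching 10%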
T cruzi repl = inhibitors of intracellular T. cruzi growth, primary screen, luminescence, NIH3T3 host cells; T. cruzi beta-gal in NIH3T3, 90 h; inhibition, % (no concentration beside the values); 300,000 compounds, 1.4% hits;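 active = mean inhibition across valid replicates above about 55%, limit read from the data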;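 note: signal also drops with host cell toxicity which is not excluded here; higher percent means less beta-gal luminescence so fewer parasites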
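System – NIH/3T3 host cells with β-galactosidase reporter T. cruzi · Doses – single 50 nL compound addition per well in DMSO · Reagent – 5000 T. cruzi trypomastigotes/well · Medium – Low-serum DMEM with 2% FBS · Timing – ≥90 h infection period, 3 h prior cell attachment · Evaluation – parasite load inhibition, % · Technique – GalScreen luminescence, 60 min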
Each line names hits and unclear results; the compound was inactive in the other large screens.

CCc1ccc2[nH]c3nc(N/N=C/c4ccc(O)cc4O)nnc3c2c1	Beta apoptosis 108.0, T cruzi repl 56.8
O=C(NC(=S)Nc1ccccn1)c1cc(-c2ccccc2)nc2ccccc12	HIF act 184
COc1ccc(/C=C(/NC(=O)c2ccco2)C(=O)N2CCCCCC2)cc1OC	none
COc1ccc(NC(=O)CSc2nnc(Cn3cnc4ccccc43)n2C)cc1	none
CC(=O)c1ccc(N2CCN(C(=O)c3ccc(Cn4c(=S)[nH]c5ccc(N6CCOCC6)cc5c4=O)cc3)CC2)cc1	T cruzi repl 70.0
O=C(NNc1cc(N2CCOCC2)nc(N2CCOCC2)n1)c1ccc(Cl)c(Cl)c1	none
COc1cccc(CC2(CO)CCCN(Cc3cc4ccccc4[nH]3)C2)c1 (centres undefined)	T cruzi repl 67
CCOC(=O)N1CCC(Nc2c(-c3ccc(C)cc3)c(=O)c2=O)CC1	none
OC(COc1ccc2cc(Br)ccc2c1)Cn1ccnc1 (centres undefined)	T cruzi repl 57.8
c1ccc(CN2CCN(C3=Nc4cccc5cccc3c45)CC2)cc1	none (no result: Beta apoptosis, A1 inh)
O=C(CCN1CCN(c2ccccc2F)CC1)c1ccc(Br)cc1	none
Cc1cccc(OCCn2ccnc2)c1	none
COC(=O)COc1cc(OCC(=O)OC)c2c(-c3ccccc3)cc(=O)oc2c1	none
COc1ccc2c(c1)CCC1=C2NC(=S)NC1c1ccc(N(C)C)cc1 (centres undefined)	T cruzi repl 66.2
COc1ccc(-c2cc3ccccc3oc2=O)cc1NC(=S)NC(=O)c1ccc2c(c1)OCCO2	A1 inh 25.8
CCC(=O)c1cc(F)c(N2CCN(S(=O)(=O)c3ccc(C)cc3)CC2)cc1C	T cruzi repl 59
COc1ccc(CNC(=O)C2CCN(S(=O)(=O)N3CCCC3)CC2)c(OC)c1	none
Cc1ccc(C(C)C)c(OCc2ccc(C(=O)N/N=C/c3ccc(C(=O)O)cc3)cc2)c1	none
C=CCn1c(SCC(=O)c2[nH]c(C)c(C(=O)OCC)c2C)nc2scc(-c3ccc(OC)c(OC)c3)c2c1=O	Beta apoptosis 95
Cc1[nH]c2ccc(-c3nnc(SCC(=O)N4CCCc5ccccc54)o3)cc2c1C	T cruzi repl 79 (no result: HIF act)
O=C(O)c1ccccc1NC(=O)C(c1ccccc1)c1ccccc1	none (no result: KLF5 inh, Beta apoptosis)
CC(NCc1ccncc1)C12CC3CC(CC(C3)C1)C2 (centres undefined)	T cruzi repl 63
Cc1ccccc1CN(C)CCc1ccccn1	none
CCN1CCN(c2ccc(S(=O)(=O)N3CCCCC3)cc2NC(=O)COc2cc(C)ccc2Cl)CC1	none (no result: KLF5 inh)
CC(=O)c1ccc(N2CCN(c3ncccn3)CC2)c([N+](=O)[O-])c1	none
CC(=O)Nc1ccc(C2=NNC(=Nc3ccc(S(=O)(=O)N4CCOCC4)cc3)SC2)cc1	none
Cc1ccc(/C=C/C(=O)c2c(C)nc3ccccn23)cc1	none
CCCN(CCC)S(=O)(=O)c1ccc(C(=O)Nc2nnc(-c3cc(OC)cc(OC)c3)o2)cc1	T cruzi repl 58.5 (no result: Beta apoptosis)
COc1ccc(/C=N/OCC(=O)Nc2cc(C)on2)cc1OC	none
Fc1ccc(N2CCN(c3ncnc4c3nnn4Cc3ccccc3Cl)CC2)cc1	T cruzi repl 63
O=C(NNC(=O)c1ccccc1Cl)c1ccc(-n2cncn2)c([N+](=O)[O-])c1	none (no result: KLF5 inh, HIF act, T cruzi repl)
O=c1[nH]c(=O)c2cc([N+](=O)[O-])cc([N+](=O)[O-])c2[nH]1	T cruzi repl 72
CCOc1ccc(N2CC(C(=O)NCCc3ccc(F)cc3)CC2=O)cc1 (centres undefined)	none
Cc1[nH]n2c(=O)cc(C(C)(C)C)nc2c1-c1ccccc1	T cruzi repl 59
CCN1/C(=C\c2ccc3cc(C)ccc3[n+]2CC)Sc2cc(C)c(C)cc21	T cruzi repl 64 (no result: Beta apoptosis, A1 inh)
CC(C)OCCCNC(=O)COc1ccc2oc3c(c2c1)CCCC3	none
Cc1cc(OCCCn2ccnc2)cc(C(C)C)c1	none
Cn1nc(C(C)(C)C)cc1C(=O)NCc1ccc(N2CCCC2=O)cc1	Beta apoptosis 115.8
CCN1CCN(c2ccc(S(=O)(=O)N3CCCCC3)cc2NC(=O)COc2ccc(F)cc2Cl)CC1	T cruzi repl 64
O=C(c1ccccc1)c1nn(-c2ccccc2)c(=O)cc1C(F)(F)F	none (no result: Beta apoptosis)
O=C(NCCCCc1ccccc1)c1cccc([N+](=O)[O-])c1	none
CCOC(=O)c1c(S(=O)(=O)N2CCCC2)c(C)n(C)c1C	HIF act 47.6
Cc1ccc(-c2ocnc2C(=O)Nc2nc(C)cs2)cc1	none
CC(=O)NC(C)c1cc(F)c2cccnc2c1O (centres undefined)	none (no result: KLF5 inh, HIF act, T cruzi repl)

Compound activity deposited in PubChem BioAssay by several laboratories.
